Measured values as given in ChEMBL document CHEMBL5352462, “Resveratrol derivatives: Synthesis and their biological activities” (Eur J Med Chem, 2023).

Assays:
[1] = tested on: HT-29; experiment: Cytotoxicity against human HT-29 cells incubated for 24 hrs by MTT assay; format: functional, cell-based; settings: HT-29, 24 h
Procedure, shortened: (§1)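 Cells plated at 1.5 × 10⁵ per well, allowed to adhere overnight, medium refreshed, then treated at 10, 50 and 100 μM for 24 h; DMSO vehicle controls (<0.1%). Medium replaced after 72 h. MTT at 5 mg/mL in PBS added, 3 h at 37 °C in 5% CO₂; formazan dissolved in DMSO, absorbance read at 550 nm. IC50 from dose-response curves, mean ± SE of three independent experiments.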

[2] = Lipophilicity, logP of compound; format: physicochemical; settings: octanol/water
Procedure, shortened: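 Log P calculated in silico, not measured experimentally.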

[3] = tested on: HCT cell line; experiment: Cytotoxicity against HCT cell expressing KRAS assessed as growth inhibition by measuring synthetic lethality at 0.2 uM relative to control; format: functional; settings: Homo sapiens
[4] = tested on: HCT cell line; experiment: Cytotoxicity against HCT cell expressing KRAS assessed as growth inhibition by measuring synthetic lethality at 2 uM relative to control; format: functional; settings: Homo sapiens
[5] = tested on: HCT cell line; experiment: Cytotoxicity against HCT cell expressing KRAS assessed as growth inhibition by measuring synthetic lethality at 20 uM relative to control; format: functional; settings: Homo sapiens
[6] = tested on: RKO; experiment: Cytotoxicity against human RKO cell expressing KRAS assessed as growth inhibition by measuring synthetic lethality at 0.2 uM relative to control; format: functional
[7] = tested on: HCT-116; experiment: Cytotoxicity against HCT-116 cell expressing KRAS assessed as growth inhibition by measuring synthetic lethality at 2 uM relative to control; format: functional; settings: Homo sapiens
[8] = tested on: HCT-116; experiment: Cytotoxicity against HCT-116 cell expressing KRAS assessed as growth inhibition by measuring synthetic lethality at 20 uM relative to control; format: functional; settings: Homo sapiens
[9] = tested on: COLO 320; experiment: Cytotoxicity against human COLO 320 cell expressing KRAS assessed as growth inhibition by measuring synthetic lethality at 0.2 uM relative to control; format: functional
[10] = tested on: COLO 320; experiment: Cytotoxicity against human COLO 320 cell expressing KRAS assessed as growth inhibition by measuring synthetic lethality at 2 uM relative to control; format: functional
[11] = tested on: COLO 320; experiment: Cytotoxicity against human COLO 320 cell expressing KRAS assessed as growth inhibition by measuring synthetic lethality at 20 uM relative to control; format: functional
[12] = tested on: SNU-C1; experiment: Cytotoxicity against human SNU-C1 cell expressing KRAS assessed as growth inhibition by measuring synthetic lethality at 0.2 uM relative to control; format: functional
[13] = tested on: SNU-C1; experiment: Cytotoxicity against human SNU-C1 cell expressing KRAS assessed as growth inhibition by measuring synthetic lethality at 2 uM relative to control; format: functional
[14] = tested on: SNU-C1; experiment: Cytotoxicity against human SNU-C1 cell expressing KRAS assessed as growth inhibition by measuring synthetic lethality at 20 uM relative to control; format: functional
[15] = target: Calcitonin gene-related peptide type 1 receptor (Homo sapiens) (UniProt Q16602); experiment: Inhibition of human CGRP1 at 30 uM relative to control
[16] = target: Calcitonin gene-related peptide type 1 receptor (Homo sapiens, UniProt O60894+Q16602); experiment: Inhibition of human CGRP1
[17] = tested on: MIA PaCa-2; experiment: Cytotoxicity against human MIA PaCa-2 cells incubated for 24 hrs by MTT assay; format: functional, cell-based; settings: MIA PaCa-2, 24 h; procedure, shortened: as §1
[18] = target: Microtubule-associated protein tau (Homo sapiens) (UniProt P10636); experiment: Inhibition of Tau in human Huh-7 cells at 40 uM relative to control; format: cell-based
Sequence of Microtubule-associated protein tau (Homo sapiens) (P10636 whole entry): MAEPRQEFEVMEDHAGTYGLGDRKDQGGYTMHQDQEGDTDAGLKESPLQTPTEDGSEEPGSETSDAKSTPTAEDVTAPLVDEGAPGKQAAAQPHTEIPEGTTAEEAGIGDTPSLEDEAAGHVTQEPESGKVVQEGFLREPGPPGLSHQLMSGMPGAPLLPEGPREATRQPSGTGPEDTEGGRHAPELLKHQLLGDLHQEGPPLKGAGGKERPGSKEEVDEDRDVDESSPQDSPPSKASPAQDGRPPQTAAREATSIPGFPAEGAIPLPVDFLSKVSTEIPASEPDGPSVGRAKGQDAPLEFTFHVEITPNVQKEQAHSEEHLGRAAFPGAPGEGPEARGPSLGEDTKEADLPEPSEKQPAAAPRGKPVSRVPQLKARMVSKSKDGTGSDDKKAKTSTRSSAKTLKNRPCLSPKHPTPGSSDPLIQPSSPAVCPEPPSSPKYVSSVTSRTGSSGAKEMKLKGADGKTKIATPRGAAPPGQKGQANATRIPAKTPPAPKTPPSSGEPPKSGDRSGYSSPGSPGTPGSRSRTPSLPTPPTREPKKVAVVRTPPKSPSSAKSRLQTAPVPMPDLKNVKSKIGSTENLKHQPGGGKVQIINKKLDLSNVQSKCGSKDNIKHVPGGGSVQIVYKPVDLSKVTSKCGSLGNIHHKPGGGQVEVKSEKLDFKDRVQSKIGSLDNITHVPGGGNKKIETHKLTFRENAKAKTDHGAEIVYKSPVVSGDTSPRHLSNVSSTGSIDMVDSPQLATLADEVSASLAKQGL

Sequence of Calcitonin gene-related peptide type 1 receptor (Homo sapiens) (Q16602 whole entry): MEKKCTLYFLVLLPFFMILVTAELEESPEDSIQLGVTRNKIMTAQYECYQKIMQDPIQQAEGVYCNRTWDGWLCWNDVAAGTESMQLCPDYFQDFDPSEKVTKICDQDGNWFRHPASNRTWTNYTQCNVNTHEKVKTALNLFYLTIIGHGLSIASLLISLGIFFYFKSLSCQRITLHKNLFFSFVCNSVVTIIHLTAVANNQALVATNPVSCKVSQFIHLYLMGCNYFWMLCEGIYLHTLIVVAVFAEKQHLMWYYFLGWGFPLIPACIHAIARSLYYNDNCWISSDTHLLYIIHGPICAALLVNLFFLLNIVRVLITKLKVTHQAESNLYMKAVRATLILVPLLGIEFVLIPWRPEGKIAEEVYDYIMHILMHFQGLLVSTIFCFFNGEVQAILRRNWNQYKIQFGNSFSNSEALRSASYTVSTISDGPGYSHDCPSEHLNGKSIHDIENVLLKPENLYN
Sequence of Calcitonin gene-related peptide type 1 receptor (Q16602 whole entry, one chain of several): as the sequence (Q16602 whole entry) above

Oc1ccc2cc(-c3cc(O)c(O)c(O)c3)oc2c1
IC50 [1]: 56 µM | logP [2]: 1.82 | inhibition at 0.2 µM [3]: 15.6% | inhibition at 2 µM [4]: 0.5% | inhibition at 20 µM [5]: 0% | inhibition at 0.2 µM [6]: 2.7% | inhibition at 2 µM [7]: 33% | inhibition at 20 µM [8]: 85.9% | inhibition at 0.2 µM [9]: 0% | inhibition at 2 µM [10]: 0% | inhibition at 20 µM [11]: 0% | inhibition at 0.2 µM [12]: 5.8% | inhibition at 2 µM [13]: 3.1% | inhibition at 20 µM [14]: 11.2% | inhibition [15]: 59.9% | IC50 [16]: 2.77 µM

Oc1ccc(/C=C/c2cc(O)c(O)c(O)c2)c(O)c1
IC50 [1]: 78 µM | IC50 [17]: 96 µM | logP [2]: 2.28

COc1ccc(/C=C/c2cc(OC)cc(OC)c2)cc1 [TRISMETHOXYRESVERATROL]
IC50 [17]: 35 µM | logP [2]: 3.85

COc1ccc(-c2cc3cc(OC)cc(OC)c3[nH]2)cc1
IC50 [1]: 211 µM | logP [2]: 2.93

CCCCCCCCCCCC(=O)Oc1ccc(C=Cc2cc(OC(=O)CCCCCCCCCCC)cc(OC(=O)CCCCCCCCCCC)c2)cc1
IC50 [1]: 134 µM | IC50 [17]: 198 µM | logP [2]: > 11.2

CC(C)(C)C(=O)Oc1ccc(/C=C/c2cc(OC(=O)C(C)(C)C)cc(OC(=O)C(C)(C)C)c2)cc1
IC50 [1]: 56 µM | IC50 [17]: 39 µM | logP [2]: 8.76

COc1ccc(OC)c(-c2cc3ccc(OCc4ccccc4)cc3[nH]2)c1
IC50 [1]: 239 µM | logP [2]: 5.15 | inhibition at 0.2 µM [3]: 0% | inhibition at 2 µM [4]: 6.9% | inhibition at 20 µM [5]: 48.9% | inhibition at 0.2 µM [6]: 77.3% | inhibition at 2 µM [7]: 45.6% | inhibition at 20 µM [8]: 89.7% | inhibition at 0.2 µM [9]: 0% | inhibition at 2 µM [10]: 0% | inhibition at 20 µM [11]: 0% | inhibition at 0.2 µM [12]: 7.4% | inhibition at 2 µM [13]: 13.9% | inhibition at 20 µM [14]: 44.5%

Oc1ccc(/C=C/c2cc(O)cc(O)c2)cc1 [RESVERATROL]
inhibition [18]: 21.3% | IC50 [1]: 78 µM | IC50 [17]: 132 µM | inhibition [15]: 2.3%

COc1ccc(/C=C/c2cc(OC)c(OC)c(OC)c2)c(OC)c1
IC50 [1]: 12 µM | IC50 [17]: 28 µM | logP [2]: 3.59

COc1cc(-c2cc3ccc(O)cc3o2)cc(OC)c1OC
inhibition [18]: 58% | IC50 [1]: 14 µM | logP [2]: 2.61 | inhibition at 0.2 µM [3]: 0% | inhibition at 2 µM [4]: 0.5% | inhibition at 20 µM [5]: 0% | inhibition at 0.2 µM [6]: 0% | inhibition at 2 µM [7]: 6.3% | inhibition at 20 µM [8]: 87.4% | inhibition at 0.2 µM [9]: 0% | inhibition at 2 µM [10]: 4.4% | inhibition at 20 µM [11]: 0% | inhibition at 0.2 µM [12]: 8.7% | inhibition at 2 µM [13]: 8.7% | inhibition at 20 µM [14]: 14.9% | inhibition [15]: 54.2% | IC50 [16]: 2.41 µM

COc1cc(OC)cc(-c2cc3ccc(O)cc3o2)c1
IC50 [1]: 19 µM | logP [2]: 2.74

Oc1cc(O)cc(-c2cc3ccc(O)cc3o2)c1 [MORACIN M]
IC50 [1]: 73 µM | logP [2]: 2.21

COc1ccc(-c2cc3cc(C)cc(C)c3[nH]2)cc1
IC50 [1]: 331 µM | logP [2]: 4.15

OCCOc1ccc(/C=C/c2cc(OCCO)cc(OCCO)c2)cc1
IC50 [1]: 23 µM | IC50 [17]: 79 µM | logP [2]: 2.29

COc1ccc(OC)c(-c2cc3ccc(O)cc3[nH]2)c1
IC50 [1]: 10 µM | logP [2]: 2.66 | inhibition at 0.2 µM [3]: 0% | inhibition at 2 µM [4]: 0% | inhibition at 20 µM [5]: 6.3% | inhibition at 0.2 µM [6]: 9.4% | inhibition at 2 µM [7]: 0% | inhibition at 20 µM [8]: 0% | inhibition at 0.2 µM [9]: 0% | inhibition at 2 µM [10]: 0% | inhibition at 20 µM [11]: 55.3% | inhibition at 0.2 µM [12]: 0% | inhibition at 2 µM [13]: 0% | inhibition at 20 µM [14]: 30.3%
